In one test the target is T1, Prostaglandin E synthase (Homo sapiens, UniProt O14684).
T1 sequence (O14684 whole entry): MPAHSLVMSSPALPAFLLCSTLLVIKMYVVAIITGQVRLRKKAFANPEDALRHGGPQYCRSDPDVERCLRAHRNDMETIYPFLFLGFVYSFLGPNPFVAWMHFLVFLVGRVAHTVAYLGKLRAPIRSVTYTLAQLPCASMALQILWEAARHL
The test can be described thus: Inhibition of mPGES-1 in microsomal membranes isolated from interleukin-1beta-stimulated human A549 cells using PGH2 as substrate assessed as PGE2 formation preincubated for 15 mins followed by substrate addition measured after 1 min by RP-HPLC analysis. It counts as cell membranes. The method, boiled down: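 A549 cells kept 16 h in DMEM with 2% FCS, then 1 ng/ml IL-1β for 72 h. Cells homogenized and sonicated, microsomes obtained by centrifugation at 10,000 × g then 174,000 × g. Microsomes in 0.1 M potassium phosphate pH 7.4 with 2.5 mM glutathione, preincubated 15 min with compound or 0.3% DMSO. 20 µM PGH₂ (final) for 1 min at 4 °C. Stopped with FeCl₂/citric acid containing 11β-PGE₂, solid-phase extraction, RP-HPLC with UV at 195 nm.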

Test [1] has as its target T2, Polyunsaturated fatty acid 5-lipoxygenase (Homo sapiens, UniProt P09917).
T2 sequence (P09917 whole entry): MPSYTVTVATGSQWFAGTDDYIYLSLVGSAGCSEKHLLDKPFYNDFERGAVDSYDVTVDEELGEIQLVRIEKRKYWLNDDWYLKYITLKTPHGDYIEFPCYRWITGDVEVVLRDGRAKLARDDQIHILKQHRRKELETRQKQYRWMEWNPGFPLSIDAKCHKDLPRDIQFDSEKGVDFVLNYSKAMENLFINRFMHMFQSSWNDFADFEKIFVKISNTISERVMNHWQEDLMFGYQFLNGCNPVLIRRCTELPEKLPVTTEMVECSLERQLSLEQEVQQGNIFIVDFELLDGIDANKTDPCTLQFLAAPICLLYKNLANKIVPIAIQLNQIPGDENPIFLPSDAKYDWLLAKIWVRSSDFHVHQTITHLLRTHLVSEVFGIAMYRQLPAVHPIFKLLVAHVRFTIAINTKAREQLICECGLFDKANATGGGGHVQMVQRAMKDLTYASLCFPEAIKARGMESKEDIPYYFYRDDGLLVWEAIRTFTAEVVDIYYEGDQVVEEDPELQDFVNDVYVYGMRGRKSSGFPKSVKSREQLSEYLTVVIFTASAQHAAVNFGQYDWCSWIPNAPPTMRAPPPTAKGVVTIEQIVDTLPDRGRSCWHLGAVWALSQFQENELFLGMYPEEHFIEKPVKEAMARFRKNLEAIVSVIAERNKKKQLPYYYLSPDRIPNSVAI
The test can be described thus: Inhibition of recombinant human 5-LO expressed in Escherichia coli BL21 using arachidonic acid as substrate assessed as formation of all-trans isomer of LTB4, 5-H(P)ETE preincubated for 5 to 10 mins followed by substrate addition measured after 10 mins by HPLC analysis.

Test [2] has as its target T3, Polyunsaturated fatty acid 5-lipoxygenase (Homo sapiens) (UniProt P09917).
T3 sequence (whole entry): T2 sequence (P09917 whole entry)
The test can be described thus: Inhibition of recombinant human 5-LO expressed in Escherichia coli BL21 using arachidonic acid as substrate assessed as remaining activity at 10 uM preincubated for 5 to 10 mins followed by substrate addition measured after 10 mins by HPLC analysis relative to control. The method, boiled down:
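5-LO expressed in E. coli BL21 from pT3-5-LO plasmid at 37 °C, then partially purified. Enzyme with compound held 5–10 min at 4 °C, prewarmed 30 s at 37 °C. Reaction started with 2 mM CaCl₂ plus 20 µM AA, stopped after 10 min at 37 °C with ice-cold methanol. All-trans LTB₄ isomers and 5-H(P)ETE quantified by HPLC. BWA4C used as control.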

For test [3], the target named is T2, Polyunsaturated fatty acid 5-lipoxygenase. The test can be described thus: Inhibition of 5-LO in ionophore A23187-stimulated human PMNL using arachidonic acid as substrate assessed as formation of LTB4, 5(S),12(S)-DiHETE, 5-H(p)ETE preincubated for 15 mins followed by substrate and ionophore addition measured after 10 mins by HPLC analysis.
The subject of the next test is Jurkat. Kind of test: Cytotoxicity against human Jurkat cells assessed as induction of cell death after 48 hrs by MTT assay. It counts as functional, cell-based. The method, boiled down: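 Jurkat T cells grown in RPMI 1640 with 10% heat-inactivated FCS, 10 mM HEPES, penicillin/streptomycin at 37 °C, 5% CO₂. Seeded at 2 × 10⁴ per well. Compounds or 0.3% DMSO vehicle added for 48 h. MTT then added until blue staining, cells lysed overnight in 10% SDS/20 mM HCl, absorbance read at 570 nm. Three to four independent experiments.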
On the technique in general: Tetrazolium assays rely on reduction of a dye to a coloured formazan, in cell work by metabolically active cells.

pEC50, pIC50: −log10 of the molar value.

In general, pIC50 refers to the negative decadic logarithm of the IC50, by convention in mol/L. A word on the pEC50: it is −log10 of the EC50, conventionally taken in molar units.

Consider `CC(C)C(=O)c1c(O)c([C@@H](C2=C(O)C(C)(C)C(=O)C(C)(C)C2=O)C(C)C)c(O)c2c1OC1=C(C(=O)C(C)(C)C(=O)C1(C)C)[C@@H]2C(C)C`, for which the pIC50 on Prostaglandin E synthase was 6.31; in test [1], less than 5.00; in test [3], 6.01. Moreover, the Activity in test [2] worked out at 82.3%. Also, the pEC50 in the test on Jurkat was 5.47.
As to `CCCCCC(=O)c1c(O)c([C@@H](CC(C)C)C2=C(O)C(C)(C)C(=O)C(C)(C)C2=O)c(O)c([C@H](C2=C(O)C(C)(C)C(=O)C(C)(C)C2=O)C(C)C)c1O` [MYRTUCOMMULONE H], the pIC50 at Prostaglandin E synthase is 6.52; in test [1], 5.18; in test [3], 5.89. Besides, the pEC50 with Jurkat was 4.66.
Consider `CCCCCC(=O)c1c(O)c([C@H](C2=C(O)C(C)(C)C(=O)C(C)(C)C2=O)C(C)C)c(O)c([C@H](C2=C(O)C(C)(C)C(=O)C(C)(C)C2=O)C(C)C)c1O` [MYRTUCOMMULONE F], for which the pIC50 on Prostaglandin E synthase is 6.22; in test [1], 5.12; in test [3] it was 5.51. The pEC50 with Jurkat is 5.64.
For the molecule `O=C1C(C(c2ccccc2)c2c(O)c(C(=O)c3ccccc3)c(O)c(C(C3=C(O)c4ccccc4C3=O)c3ccccc3)c2O)=C(O)c2ccccc21` (stereo not given), the pIC50 at Prostaglandin E synthase was 6.32; in test [1] it was 5.52; in test [3], 5.74. The pEC50 in the test on Jurkat is less than 4.52.
On to `CCCCCC(=O)c1c(O)cc(O)c(C(C2=C(O)C(C)(C)C(=O)C(C)(C)C2=O)C(C)C)c1O` (stereo not given), for which the pIC50 at Prostaglandin E synthase is 6.41; in test [1], less than 5.00; in test [3] it was 5.80. Moreover, the Activity in test [2] was 72.8%. For the same molecule, in the test on Jurkat, the pEC50 is less than 4.52.
Consider `CC(C)CC(C1=C(O)C(C)(C)C(=O)C(C)(C)C1=O)c1c(O)c(C(=O)C(C)C)c(O)c(C(CC(C)C)C2=C(O)C(C)(C)C(=O)C(C)(C)C2=O)c1O` (stereo not given), for which the pIC50 was 6.54 on Prostaglandin E synthase, 5.32 in test [1] and 6.01 in test [3]. Besides, the pEC50 in the test with Jurkat was 4.91.
`CCCCCC(=O)c1c(O)c(C(C2=C(O)c3ccccc3C2=O)C(C)C)c(O)c(C(C2=C(O)c3ccccc3C2=O)C(C)C)c1O` (stereo not given): the pIC50 in test [1] is 5.77; in test [3], 5.82. In addition, in the test with Jurkat, the pEC50 was less than 4.52.
Consider `CCCCCC(=O)c1c(O)c(C(C2=C(O)CC(C)(C)CC2=O)C(C)C)c(O)c(C(C2=C(O)CC(C)(C)CC2=O)C(C)C)c1O` (stereo not given), for which the pIC50 at Prostaglandin E synthase was 6.24; in test [1] it was less than 5.00; in test [3] it was 5.57. In addition, in test [2], the Activity stood at 68.7%. In addition, in the test on Jurkat, the negative-log EC50 (pEC50) is 5.43.
Regarding `CCCCCC(=O)c1c(O)c(C(C2=C(O)c3ccccc3C2=O)c2ccccc2)c(O)c(C(C2=C(O)c3ccccc3C2=O)c2ccccc2)c1O` (stereo not given), the pIC50 was 6.37 at Prostaglandin E synthase, 6.34 in test [1] and 6.16 in test [3]. Moreover, in the test on Jurkat, the pEC50 is less than 4.52.
With `CCCCCC(=O)c1c(O)c(C(C2=C(O)C(C)(C)C(=O)C(C)(C)C2=O)C(C)C)c(O)c2c1OC1=C(C(=O)C(C)(C)C(=O)C1(C)C)C2C(C)C` (stereo not given), the figures for the pIC50 (at Prostaglandin E synthase; in test [1]; in test [3]) were 6.21, less than 5.00 and 5.89, respectively. Moreover, in test [2], the Activity was 66.7%. For the same molecule, in the test with Jurkat, the pEC50 is 5.60.
Consider `CC(C)CC(=O)c1c(O)c(C(CC(C)C)C2=C(O)C(C)(C)C(=O)C(C)(C)C2=O)c(O)c(C(CC(C)C)C2=C(O)C(C)(C)C(=O)C(C)(C)C2=O)c1O` (stereo not given), for which the pIC50 was 6.66 at Prostaglandin E synthase, 5.57 in test [1] and 6.18 in test [3]. For the same molecule, the pEC50 in the test on Jurkat was 4.72.
Regarding `CCCCCC(=O)c1c(O)c(C(CC(C)C)C2=C(O)C(C)(C)C(=O)C(C)(C)C2=O)c(O)c(C(CC(C)C)C2=C(O)C(C)(C)C(=O)C(C)(C)C2=O)c1O` (stereo not given), the results for the pIC50 (at Prostaglandin E synthase; in test [1]; in test [3]) were 6.62, 5.46 and 6.34, respectively. Moreover, the pEC50 with Jurkat is 4.63.
Take `CC(C)C(=O)c1c(O)c(C(C2=C(O)CC(C)(C)CC2=O)C(C)C)c(O)c(C(C2=C(O)CC(C)(C)CC2=O)C(C)C)c1O` (stereo not given): the pIC50 at Prostaglandin E synthase is 5.68; in test [1], 4.60; in test [3], 4.89. Moreover, the pEC50 in the test on Jurkat was 5.70.
For `CC(C)C(=O)c1c(O)cc(O)c2c1OC1=C(C(=O)C(C)(C)C(=O)C1(C)C)[C@@H]2C(C)C` the same measures were 5.10, 5.21, 5.80 and 5.09.
For the molecule `CC(C)CC(=O)c1c(O)c(C(C2=C(O)c3ccccc3C2=O)C(C)C)c(O)c(C(C2=C(O)c3ccccc3C2=O)C(C)C)c1O` (stereo not given), the pIC50 in test [1] was 5.51; in test [3], 5.89. For the same molecule, the pEC50 with Jurkat is less than 4.52.
On to `CC(C)C(=O)c1c(O)c(C(C2=C(O)c3ccccc3C2=O)C(C)C)c(O)c(C(C2=C(O)c3ccccc3C2=O)C(C)C)c1O` (stereo not given), for which the pIC50 in test [1] was 4.70. For the same molecule, the pEC50 in the test with Jurkat was less than 4.52.
For `CC(C)C(C1=C(O)c2ccccc2C1=O)c1c(O)c(C(=O)c2ccccc2)c(O)c(C(C2=C(O)c3ccccc3C2=O)C(C)C)c1O` (stereo not given), in the test on Jurkat, the pEC50 is less than 4.52.
Regarding `CC(C)C(=O)c1c(O)cc(O)c(C(C2=C(O)C(C)(C)C(=O)C(C)(C)C2=O)C(C)C)c1O` (stereo not given), the pIC50 on Prostaglandin E synthase was 6.09; in test [1] it was less than 5.00; in test [3], 5.09. Also, the Activity in test [2] came out at 82.5%. Besides, the pEC50 in the test on Jurkat is less than 4.52.
As to `CCCCCC(=O)c1c(O)c(C(CC(C)C)C2=C(O)CC(C)(C)CC2=O)c(O)c(C(CC(C)C)C2=C(O)CC(C)(C)CC2=O)c1O` (stereo not given), the values for the pIC50 (at Prostaglandin E synthase; in test [1]; in test [3]) were 6.09, 5.54 and 5.14, respectively. In addition, the pEC50 in the test with Jurkat is 4.88.
Take `CC(C)CC(=O)c1c(O)c(C(C2=C(O)c3ccccc3C2=O)c2ccccc2)c(O)c(C(C2=C(O)c3ccccc3C2=O)c2ccccc2)c1O` (stereo not given): the pIC50 on Prostaglandin E synthase was 6.19; in test [1], 5.92; in test [3] it was 5.68. Also, the pEC50 in the test on Jurkat is less than 4.52.
For `CCCCCC(=O)c1c(O)cc(O)c2c1OC1=C(C(=O)C(C)(C)C(=O)C1(C)C)C2C(C)C` (stereo not given) the same measures were 5.19, 5.60, 5.80 and 5.13.
Regarding `CC(=O)c1c(O)c(C(C2=C(O)CC(C)(C)CC2=O)C(C)C)c(O)c(C(C2=C(O)CC(C)(C)CC2=O)C(C)C)c1O` (stereo not given), the figures for the pIC50 (on Prostaglandin E synthase; in test [1]; in test [3]) were 5.96, less than 5.00 and 5.09, respectively. In addition, the Activity in test [2] came out at 69.3%. Besides, in the test on Jurkat, the pEC50 is 5.12.
On to `CC(C)CC(=O)c1c(O)cc(O)c(C(CC(C)C)C2=C(O)C(C)(C)C(=O)C(C)(C)C2=O)c1O` (stereo not given), for which the pIC50 on Prostaglandin E synthase was 6.19; in test [1], 5.34; in test [3], 5.74. Also, the pEC50 in the test with Jurkat is less than 4.52.
On to `CC(C)C(=O)c1c(O)c(C(C2=C(O)c3ccccc3C2=O)c2ccccc2)c(O)c(C(C2=C(O)c3ccccc3C2=O)c2ccccc2)c1O` (stereo not given), for which the negative-log IC50 (pIC50) was 6.09 on Prostaglandin E synthase, 6.14 in test [1] and 5.85 in test [3]. For the same molecule, the pEC50 in the test with Jurkat was less than 4.52.

The values above are taken from ChEMBL document CHEMBL3608292, “Synthesis and biological evaluation of novel myrtucommulones and structural analogues that target mPGES-1 and 5-lipoxygenase” (Eur J Med Chem, 2015).
